The entries come from a sample that favours hits as a whole.
H69AR growth 86K = growth inhibitors of human H69AR lung tumor cells; H69AR lung tumor viability, ATP luminescence, 72 h; stronger effect = lower value; hit rate 6% among 85,000; viability, % at 10 µM;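 active = viability at or below 40%; inactive = viability above 40%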;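 also: multidrug resistant small cell line overexpressing MRP-1 efflux transporter; 100% = mean luminescence of untreated control wells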
bCat KO growth = beta-catenin-lacking colon tumor cell growth suppression. HCT116 beta-catenin knockout viability, CellTiter-Glo, 60 h; stronger effect = lower value. viability, % at 10 µM. hit rate 1.5% among 140,000;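 active = viability at or under a set limit, the compound median less 4 SD, cut at about 6% in these data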;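 also: 0% = Hyamine 1622 control at 20 µM and 100% = untreated cell control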
HCT116 PTEN-null = growth suppressors of cells with PTEN tumor suppressor deletion; viability, % at 10 µM; HCT116 PTEN-null viability, CellTiter-Glo, 60 h; stronger effect = lower value; AID 827; hit rate 1.2% among 140,000;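 active = viability at or below a set limit, 4 SD under the median of all tested compounds, cut at about 3.7% in these data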;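 also: PTEN knockout HCT116 line with beta catenin targeted HCT116 as companion control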
HUVEC inhibit = blocks proliferation of human endothelial cells. hit rate 1.1% among 86,000. HUVEC proliferation, CellTiter-Glo luminescence, 72 h; stronger effect = lower value. viability, % at 10 µM (by protocol);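 active = viability at or below 30%; inactive = viability above 30%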;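 also: 100% = median luminescence of DMSO-only cell control wells on each plate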
Fibroblast inh = blocks proliferation of human lung fibroblasts; LL 47 human lung fibroblast viability, ATP luminescence; stronger effect = lower value; viability, % at 10 µM; hit rate 1.1% among 85,000; AID 719;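 active = viability at or below 50% in the single dose screen; inactive = viability above 50%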;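 also: compound exposure lasted 72 h before the ATP readout; 100% = median luminescence of untreated cell-only wells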
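Benchmarks: Cell-only wells, no compound | Test system: LL 47 human lung fibroblasts, passage 12 or lower | Input: 1,150 cells/well | Measured by: CellTiter-Glo luminescence measuring cellular ATP | Medium: IMEM, 15% FBS supplement | Schedule: Overnight attachment after seeding, then 72 h compound exposure at 37 °C | Doses: Compound addition at 0.1% DMSO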
* = called active by the depositor; . = no result given.

SMILES	H69AR growth 86K	bCat KO growth	HCT116 PTEN-null	HUVEC inhibit	Fibroblast inh
CN1CCN(c2nc(-c3ccccc3)nc3c2oc2ccccc23)CC1	87.4	.	.	23.7*	83.6
Oc1ccc(Br)cc1-c1cc(-c2ccccc2F)[nH]n1	55.7	39.0	38.9	82.2	80.4
CCCN(CCC)S(=O)(=O)c1ccc(C(=O)Nc2nc3c(s2)CCc2ccccc2-3)cc1	.	3.1*	2.9*	.	.
Cc1cc(C)nc(-n2nc(C)cc2NC(=O)CN2CCc3ccccc3C2)n1	6.4*	5.1*	2.7*	82.3	82.7
O=C(/C=C/c1ccccc1)N/C(=C/c1ccccc1)C(=O)N1CCCCC1	.	94.1	91.2	.	.
COc1ccc(C(=O)c2ccc(OC)cc2O)c(O)c1	32.0*	64.1	86.1	90.2	88.7
Fc1ccc(Oc2nccc(-c3ccc(Cl)cc3)n2)cc1	.	99.9	112.2	.	.
COc1ccc(C2C(C#N)=C(N)N(Nc3ccccc3)C3=C2C(=O)CC(C)(C)C3)cc1C (stereo not drawn)	.	66.0	58.9	.	.
CNC(=S)N1CCN(C(=O)C2CCCO2)CC1 (stereo not drawn)	.	96.1	94.7	.	.
C(=N\n1cnnc1)/c1cn(Cc2ccccc2)c2ccccc12	74.5	79.7	80.4	47.8	77.3
CCOC(=O)CSC1=C(C#N)C(c2ccc3c(c2)OCO3)CC(=O)N1 (stereo not drawn)	22.9*	51.0	48.8	69.2	79.5
O=Cc1c(Sc2ccccn2)nc2ccccn2c1=O	21.7*	77.6	81.0	85.4	102.0
CCOC(=O)c1cccc(NC(=O)c2cccnc2)c1	31.0*	106.4	102.9	101.6	.
CC(=O)Nc1ccc(C(=O)N(C)C(C(=O)Nc2ccccc2)c2ccccn2)cc1 (stereo not drawn)	.	94.5	99.7	.	.
COC(=O)c1ccc(/C=C/C(=O)c2ccc(OC)c(OC)c2)cc1	.	3.3*	1.6*	.	.
COc1ccc2[nH]c(=O)c(CN(C3CCCCC3)C(c3nnnn3Cc3ccco3)C(C)C)cc2c1 (stereo not drawn)	96.3	49.6	46.6	56.3	39.5*
CCCCN(C)C(=O)C1CCC(=O)N(c2cc(OC)c(OC)c(OC)c2)C1c1ccc(OC)cc1 (stereo not drawn)	102.5	0.9*	0.7*	111.5	100.8
CCC(C)NC(=O)CSc1nc2c(sc(=S)n2Cc2ccco2)c(=O)n1-c1ccccc1 (stereo not drawn)	31.6*	66.9	60.5	82.0	94.5
CCOc1ccc(C(=O)NCCn2cc(SCC(=O)Nc3cc(C)on3)c3ccccc32)cc1	32.7*	80.5	80.7	84.0	96.6
CCOC(=O)c1c(CN2CCCCC2)n(C)c2cc(Br)c(OC)cc12	77.2	32.1	46.7	59.1	93.9
COc1cccc(C2=CC(c3cc(OC)ccc3OC)n3nnnc3N2)c1 (stereo not drawn)	5.4*	26.4	28.1	45.5	71.2
CCC(C)Oc1ccccc1C1CC(=O)NC2=C1C(=O)CCC2 (stereo not drawn)	.	35.9	24.5	.	.
COc1ccc(C2CC(=O)c3sc(NC(C)=O)nc3C2)cc1 (stereo not drawn)	.	90.8	95.5	.	.
Cc1nc2c(c(=O)n1CCC1=CCCCC1)c1nc3ccccc3nc1n2/N=C/c1ccccc1	83.5	96.8	80.5	96.5	109.0
COC(=O)c1ccc(S(=O)(=O)N(Cc2cc3cc4c(cc3[nH]c2=O)OCO4)C2CCCCC2)cc1	38.7*	.	.	94.3	106.5
SMILES	H69AR growth 86K	bCat KO growth	HCT116 PTEN-null	HUVEC inhibit	Fibroblast inh
Cc1nc(C)c2c(=O)cc(-c3ccccc3)[nH]c2n1	30.7*	26.7	30.0	56.6	60.8
Cc1cccc(-[n+]2c(C)cc(C)c3c(=O)[nH]c(=O)[nH]c32)c1	.	89.2	96.8	.	.
COc1ccc(OC)c(C(=O)c2coc3ccc(O)cc23)c1	24.1*	97.5	105.6	77.9	98.6
CCN(CC(=O)Nc1ccc2c(c1)CCC2)Cc1nc2ccccc2c(=O)[nH]1	33.2*	75.3	70.7	83.9	85.5
CCCC/C(O)=C1\C(=O)CC(C)(C)CC1=Nc1ccccc1OC	32.9*	81.5	80.9	107.3	92.9
O=C(Nc1ccccc1)C(=O)Nc1ccccn1	.	85.0	80.3	.	.
COC(=O)c1sc(S(=O)(=O)Nc2ccc(C)c(C)c2)c(C(=O)OC)c1C	.	79.9	79.5	.	.
CCOc1ccc(C(=O)OCC(=O)NCc2ccco2)cc1OCC	78.3	89.7	93.0	100.5	99.3
CCCCNC(=O)CSc1nc2ccccc2c(=O)n1CC1COc2ccccc2O1 (stereo not drawn)	27.2*	66.8	70.0	86.3	100.4
O=C(NCCc1ccncc1)Nc1cccc(Cl)c1	106.3	101.0	104.4	80.6	101.1
CCN(CC)C(=O)c1sc(NC(=O)c2ccc3c(c2)OCO3)c(C#N)c1C	94.4	97.9	101.4	92.9	100.2
COC(=O)CSC1=NS(=O)(=O)c2ccccc21	37.1*	102.9	99.5	80.4	68.7
COc1ccccc1N1CCN(C(=O)c2oc3ccc(F)cc3c2C)CC1	.	60.6	50.9	.	.
CCOC(=O)/C(=C\c1cccnc1)C(=O)c1cc(C(C)=O)c(Nc2ccccc2)s1	1.8*	2.2*	2.2*	4.1*	19.1*
COc1ccc(-c2nnc3n2N=C(C)CS3)cc1	84.1	79.6	99.9	79.7	97.4
COc1ccc(OC)c(NC(=O)C(=O)NCCC2=CCCCC2)c1	.	93.8	94.8	.	.
COc1ccc(CNc2ccc3c(c2)ncn3-c2ccccc2OC)cc1	92.6	66.5	56.3	95.3	98.4
CC1CCCN(C(c2cccs2)c2nnnn2Cc2ccccc2)C1 (stereo not drawn)	96.2	66.2	55.2	100.3	93.8
O=C(CSc1nc2ccccc2c(=O)n1CCCC(=O)N1CCCC1)NCc1ccco1	75.7	99.5	99.2	94.5	90.5
Cc1cccc2cc3c(N)c(C(=O)N4CCOCC4)sc3nc12	18.3*	13.2	15.9	62.1	63.7
CC(C)C(NC(=O)CSCc1ccc([N+](=O)[O-])cc1)C(C)C	.	65.0	68.8	.	.
CSc1nc2ccc3nc(NC(=O)c4ccccc4)sc3c2s1	32.2*	89.9	79.6	109.2	97.3
COc1ccc(C2=C(CC(=O)O)C(=O)CC2)cc1	.	98.9	98.6	.	.
Cc1ccc(-n2c(-c3ccc(Br)cc3)c[n+]3c2CCc2ccc4cccnc4c2-3)cc1	2.8*	1.5*	0.8*	13.9*	21.1*
CC1CN(S(=O)(=O)c2ccc(C(=O)Nc3ccc(S(=O)(=O)Nc4nccs4)cc3)cc2)CC(C)O1 (stereo not drawn)	.	90.3	94.5	.	.
COC(=O)C(C(=O)OC)C(C[N+](=O)[O-])c1ccc(O)c(OC)c1 (stereo not drawn)	.	63.2	57.7	.	.
CCOC(=O)c1ccc(NC(=O)CSc2nnc(-c3cccs3)n2CC)cc1	90.8	96.9	109.8	74.8	91.8
COc1ccc(C(C)(C)C)cc1NC(=O)Nc1ccc2c(c1)OCO2	21.8*	46.7	45.4	59.6	97.8
COc1cc(/C=N/N=C(/N)c2nonc2N)cc(Br)c1OCc1cccc(C)c1	73.8	73.9	74.8	29.6*	80.8

Assay outcomes: PubChem BioAssay, SRMLSC
